Several values for one entry are separate records, joined by “and”; a condition that tells them apart may be missing. Identical values can stand only once.
Test system: Fibroblast
Assay: Multiplex assay against human fibroblast
Type: toxicity, cell-based
Outline: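 Live cells carried four stains from seeding: Hoechst33342, BioTracker Green Microtubule Cytoskeleton Dye, MitoTracker Red and Annexin V Alexa Fluor 680. They were imaged on a CQ1 microscope at 37°C and 5% CO2 after compound addition. Using CellPathfinder machine-learning gating, cells were split into Hoechst high-intensity objects or normal cells, normal cells into healthy, pyknosed or fragmented nuclei, and pyknosed cells into mitotic or apoptotic; tubulin, mitochondrial-mass and membrane-permeability phenotypes are per cents of healthy-nucleus cells.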

[1] = 12 h, 1 µM, compound concentration 1 uM
[2] = 12 h, 10 µM, compound concentration 10 uM
[3] = 24 h, 1 µM, compound concentration 1 uM
[4] = 24 h, 10 µM, compound concentration 10 uM
[5] = 48 h, 1 µM, compound concentration 1 uM
[6] = 48 h, 10 µM, compound concentration 10 uM

## Cc1ccc(/C(=C\CN2CCCC2)c2ccccn2)cc1 [TRIPROLIDINE]
[1]
  Population Apoptotic (%): 52% and 41%
  Population Fragmented Nuclei (%): 17% and 28%
  Population Healthy Nuclei (%): 64% and 45%
  Population Hoechst High Intensity Objects (%): 3% and 4%
  Population Membrane Permeable-Phenotype (%): 0% and 1%
  Population Mitochondria Different-Phenotype (%): 9%
  Population Mitotic Cells (%): 47% and 58%
  Population Normal (%): 96% and 95%
  Population Pyknosed Nuclei (%): 18% and 25%
  Population Tubulin-Different-Phenotype (%): 29% and 60%
  Total Cell Count: 119 and 127
[2]
  Population Apoptotic (%): 57% and 50%
  Population Fragmented Nuclei (%): 14% and 26%
  Population Healthy Nuclei (%): 64% and 52%
  Population Hoechst High Intensity Objects (%): 2%
  Population Membrane Permeable-Phenotype (%): 0% and 9%
  Population Mitochondria Different-Phenotype (%): 5% and 9%
  Population Mitotic Cells (%): 42% and 50%
  Population Normal (%): 97%
  Population Pyknosed Nuclei (%): 20% and 21%
  Population Tubulin-Different-Phenotype (%): 44% and 59%
  Total Cell Count: 139 and 141
[3]
  Population Apoptotic (%): 43% and 46%
  Population Fragmented Nuclei (%): 17% and 29%
  Population Healthy Nuclei (%): 69% and 43%
  Population Hoechst High Intensity Objects (%): 4% and 9%
  Population Membrane Permeable-Phenotype (%): 1% and 6%
  Population Mitochondria Different-Phenotype (%): 3% and 6%
  Population Mitotic Cells (%): 56% and 53%
  Population Normal (%): 95% and 90%
  Population Pyknosed Nuclei (%): 13% and 27%
  Population Tubulin-Different-Phenotype (%): 23% and 64%
  Total Cell Count: 128 and 121
[4]
  Population Apoptotic (%): 47% and 58%
  Population Fragmented Nuclei (%): 15% and 29%
  Population Healthy Nuclei (%): 68% and 52%
  Population Hoechst High Intensity Objects (%): 4% and 2%
  Population Membrane Permeable-Phenotype (%): 0% and 6%
  Population Mitochondria Different-Phenotype (%): 3% and 12%
  Population Mitotic Cells (%): 52% and 41%
  Population Normal (%): 95% and 97%
  Population Pyknosed Nuclei (%): 15% and 17%
  Population Tubulin-Different-Phenotype (%): 41% and 62%
  Total Cell Count: 142 and 141
[5]
  Population Apoptotic (%): 54% and 52%
  Population Fragmented Nuclei (%): 26% and 29%
  Population Healthy Nuclei (%): 65% and 48%
  Population Hoechst High Intensity Objects (%): 3% and 7%
  Population Membrane Permeable-Phenotype (%): 1% and 7%
  Population Mitochondria Different-Phenotype (%): 2% and 10%
  Population Mitotic Cells (%): 45% and 48%
  Population Normal (%): 96% and 92%
  Population Pyknosed Nuclei (%): 8% and 21%
  Population Tubulin-Different-Phenotype (%): 31% and 57%
  Total Cell Count: 135 and 124
[6]
  Population Apoptotic (%): 38% and 42%
  Population Fragmented Nuclei (%): 20% and 32%
  Population Healthy Nuclei (%): 69% and 56%
  Population Hoechst High Intensity Objects (%): 7% and 5%
  Population Membrane Permeable-Phenotype (%): 1% and 5%
  Population Mitochondria Different-Phenotype (%): 6% and 9%
  Population Mitotic Cells (%): 61% and 57%
  Population Normal (%): 92% and 94%
  Population Pyknosed Nuclei (%): 9% and 10%
  Population Tubulin-Different-Phenotype (%): 35% and 54%
  Total Cell Count: 142 and 140

## Cc1nc2ccc(Oc3ccc(F)cc3)cc2c(=O)n1C[C@H]1CCCN(C(C)C)C1.Cl
[1]
  Population Apoptotic (%): 34% and 44%
  Population Fragmented Nuclei (%): 19% and 24%
  Population Healthy Nuclei (%): 67% and 47%
  Population Hoechst High Intensity Objects (%): 5% and 9%
  Population Mitochondria Different-Phenotype (%): 4% and 8%
  Population Mitotic Cells (%): 65% and 55%
  Population Normal (%): 94% and 90%
  Population Pyknosed Nuclei (%): 13% and 29%
  Population Tubulin-Different-Phenotype (%): 31% and 70%
  Total Cell Count: 184 and 111
[2]
  Population Apoptotic (%): 53% and 61%
  Population Fragmented Nuclei (%): 19% and 36%
  Population Healthy Nuclei (%): 61% and 44%
  Population Hoechst High Intensity Objects (%): 4% and 3%
  Population Membrane Permeable-Phenotype (%): 1% and 5%
  Population Mitochondria Different-Phenotype (%): 22% and 25%
  Population Mitotic Cells (%): 46% and 38%
  Population Normal (%): 95% and 96%
  Population Pyknosed Nuclei (%): 19%
  Population Tubulin-Different-Phenotype (%): 88% and 80%
  Total Cell Count: 241 and 205
[3]
  Population Apoptotic (%): 66% and 38%
  Population Fragmented Nuclei (%): 17% and 29%
  Population Healthy Nuclei (%): 68% and 50%
  Population Hoechst High Intensity Objects (%): 3% and 7%
  Population Mitochondria Different-Phenotype (%): 6% and 17%
  Population Mitotic Cells (%): 33% and 61%
  Population Normal (%): 96% and 92%
  Population Pyknosed Nuclei (%): 13% and 20%
  Population Tubulin-Different-Phenotype (%): 30% and 73%
  Total Cell Count: 186 and 112
[4]
  Population Apoptotic (%): 67% and 54%
  Population Fragmented Nuclei (%): 27% and 30%
  Population Healthy Nuclei (%): 58% and 52%
  Population Hoechst High Intensity Objects (%): 3% and 6%
  Population Membrane Permeable-Phenotype (%): 0% and 1%
  Population Mitochondria Different-Phenotype (%): 27% and 29%
  Population Mitotic Cells (%): 32% and 45%
  Population Normal (%): 96% and 93%
  Population Pyknosed Nuclei (%): 13% and 17%
  Population Tubulin-Different-Phenotype (%): 84% and 87%
  Total Cell Count: 290 and 187
[5]
  Population Apoptotic (%): 66% and 42%
  Population Fragmented Nuclei (%): 25% and 36%
  Population Healthy Nuclei (%): 66% and 44%
  Population Hoechst High Intensity Objects (%): 3% and 5%
  Population Membrane Permeable-Phenotype (%): 0% and 6%
  Population Mitotic Cells (%): 33% and 57%
  Population Normal (%): 96% and 94%
  Population Pyknosed Nuclei (%): 8% and 19%
  Population Tubulin-Different-Phenotype (%): 33% and 68%
  Total Cell Count: 184 and 105
[6]
  Population Apoptotic (%): 66% and 68%
  Population Fragmented Nuclei (%): 23% and 33%
  Population Healthy Nuclei (%): 65% and 53%
  Population Hoechst High Intensity Objects (%): 9% and 3%
  Population Membrane Permeable-Phenotype (%): 0% and 2%
  Population Mitochondria Different-Phenotype (%): 20% and 19%
  Population Mitotic Cells (%): 33% and 32%
  Population Normal (%): 90% and 96%
  Population Pyknosed Nuclei (%): 10% and 12%
  Population Tubulin-Different-Phenotype (%): 85%
  Total Cell Count: 290 and 201
